Test results: ChEMBL document CHEMBL1128222, “Novel inhibitors for multidrug resistance: 1,3,5-triazacycloheptanes” (J Med Chem, 1995)

Columns and labels:
P388/ADR = assay: Evaluation of inhibitory activity and cisplatin against multidrug resistant P388 cells (P388/ADR) cells; type: functional, cell-based, Mus musculus
Outline: (§1)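 P388/S or P388/ADR cells at 10^5 cells/mL in RPMI-1640/10% FCS medium. They receive graded adriamycin, mitomycin C or cisplatin, alone or together with 2.5 μM modulator, for 48 h (DMSO final 0.25%). Growth is read by MTT and the antitumor-drug IC50 is reported.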

P388/S = assay: Evaluation of inhibitory activity and cisplatin against drug sensitive P388 cells (P388/S) cells; type: functional, cell-based, Mus musculus; details: p388/s; outline: as §1

1,5-Bis-(4-chloro-benzyl)-4-methylsulfanyl-1,5,6,7-tetrahydro-[1,3,5]triazepin-2-one; compound with cisplatin
IC50 (P388/ADR): 51 nM | IC50 (P388/S): 72 nM
